From ChEMBL document CHEMBL3272313, “3-Hydroxy-17-aralkylmorphinans as potential opiate receptor-site-directed alkylating agents” (J Med Chem, 1977)
Calls of active or inactive are those of the source. No cut-off for these calls is given here.

What was measured:
Mus musculus [1] = assay: Analgesic activity in sc dosed Swiss-Webster mouse after 30 mins; format: functional; settings: 0.5 h
Mus musculus [2] = assay: Analgesic activity in sc dosed Swiss-Webster mouse time of peak effect; format: functional
Mus musculus [3] = assay: Analgesic activity in Swiss-Webster mouse assessed as time required for sustainance of activity at 100 mg/kg, sc; format: functional; settings: route subcutaneous
Mus musculus [4] = assay: Inhibition of morphine sulfate-induced analgesic activity in Swiss-Webster mouse at 100 mg/kg, sc after 1 hr; format: functional, organism-based; design: dose 100 mg/kg
Procedure, shortened: (§1)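 Male Swiss-Webster mice, 20–25 g. Challenge was 10 mg/kg morphine sulfate in 8–10 mice, read by the modified D'Amour–Smith test. Where block was seen, morphine ED50 (95% limits) was found by Litchfield–Wilcoxon.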

Mus musculus [5] = assay: Analgesic activity in Swiss-Webster mouse assessed as time required for sustainance of activity at 50 mg/kg, sc; format: functional; settings: route subcutaneous
Mus musculus [6] = assay: Inhibition of morphine sulfate-induced analgesic activity in Swiss-Webster mouse at 50 mg/kg, sc after 2 hrs; format: functional, organism-based; design: dose 50 mg/kg; procedure, shortened: as §1
Mus musculus [7] = assay: Inhibition of morphine sulfate-induced analgesic activity in Swiss-Webster mouse at 100 mg/kg, sc after 2 hrs; format: functional, organism-based; design: dose 100 mg/kg; procedure, shortened: as §1
Mus musculus [8] = assay: Analgesic activity in Swiss-Webster mouse assessed as time required for sustainance of activity at 40 mg/kg, sc; format: functional; settings: route subcutaneous
Mus musculus [9] = assay: Inhibition of morphine sulfate-induced analgesic activity in Swiss-Webster mouse at 40 mg/kg, sc after 3 hrs; format: functional, organism-based; design: dose 40 mg/kg; procedure, shortened: as §1
Mus musculus [10] = assay: Analgesic activity in Swiss-Webster mouse assessed as time required for sustainance of activity at 350 mg/kg, sc; format: functional; settings: route subcutaneous
Mus musculus [11] = assay: Inhibition of morphine sulfate-induced analgesic activity in Swiss-Webster mouse at 350 mg/kg, sc after 2 hrs; format: functional, organism-based; design: dose 350 mg/kg; procedure, shortened: as §1
Mus musculus [12] = species on record: Mus musculus; assay: Narcotic agonist activity in morphine-dependent mouse assessed as suppression of abstinence; format: functional, organism-based
Procedure, shortened: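 Single-dose suppression test in morphine-dependent mice after withdrawal (method of Takemori et al.); compound given sc.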

Mus musculus [13] = assay: Analgesic activity in Swiss-Webster mouse assessed as time required for sustainance of activity at 15 mg/kg, sc; format: functional; settings: route subcutaneous
Mus musculus [14] = assay: Analgesic activity in Swiss-Webster mouse assessed as time required for sustainance of activity at 5 mg/kg, sc; format: functional; settings: route subcutaneous
Mus musculus [15] = assay: Ratio of morphine ED50 to compound ED50 for sc dosed Swiss-Webster mouse; format: functional
Mus musculus [16] = assay: Analgesic activity in Swiss-Webster mouse assessed as time required for sustainance of activity at 2.6 mg/kg, sc; format: functional; settings: route subcutaneous
Mus musculus [17] = assay: Inhibition of morphine sulfate-induced analgesic activity in Swiss-Webster mouse at 2.6 mg/kg, sc after 2.5 hrs; format: functional, organism-based; design: dose 2.6 mg/kg; procedure, shortened: as §1
Mus musculus [18] = assay: Analgesic activity in Swiss-Webster mouse assessed as time required for sustainance of activity at 2.7 mg/kg, sc; format: functional; settings: route subcutaneous
Mus musculus [19] = assay: Analgesic activity in Swiss-Webster mouse assessed as time required for sustainance of activity at 80 mg/kg, sc; format: functional; settings: route subcutaneous
Mus musculus [20] = assay: Inhibition of morphine sulfate-induced analgesic activity in Swiss-Webster mouse at 80 mg/kg, sc after 1 hr; format: functional, organism-based; design: dose 80 mg/kg; procedure, shortened: as §1
Mus musculus [21] = assay: Analgesic activity in Swiss-Webster mouse assessed as time required for sustainance of activity at 20 mg/kg, sc; format: functional; settings: route subcutaneous
Mus musculus [22] = assay: Analgesic activity in Swiss-Webster mouse assessed as time required for sustainance of activity at 380 mg/kg, sc; format: functional; settings: route subcutaneous
Mus musculus [23] = assay: Inhibition of morphine sulfate-induced analgesic activity in Swiss-Webster mouse at 380 mg/kg, sc after 5.5 hrs; format: functional, organism-based; design: dose 380 mg/kg; procedure, shortened: as §1
Mus musculus [24] = assay: Analgesic activity in Swiss-Webster mouse assessed as time required for sustainance of activity at 0.81 mg/kg, sc; format: functional; settings: route subcutaneous
Mus musculus [25] = assay: Inhibition of morphine sulfate-induced analgesic activity in Swiss-Webster mouse at 0.81 mg/kg, sc after 2.5 hrs; format: functional, organism-based; design: dose 0.81 mg/kg; procedure, shortened: as §1
Mus musculus [26] = assay: Inhibition of morphine sulfate-induced analgesic activity in Swiss-Webster mouse at 5.3 mg/kg, sc after 3 hrs; format: functional, organism-based; design: dose 5.3 mg/kg; procedure, shortened: as §1
Mus musculus [27] = assay: Analgesic activity in Swiss-Webster mouse assessed as time required for sustainance of activity at 5.3 mg/kg, sc; format: functional; settings: route subcutaneous
Mus musculus [28] = assay: Inhibition of morphine sulfate-induced analgesic activity in Swiss-Webster mouse at 100 mg/kg, sc after 3 hrs; format: functional, organism-based; design: dose 100 mg/kg; procedure, shortened: as §1

| SMILES | ED50 (Mus musculus [1]) | Time (Mus musculus [2]) | Time (Mus musculus [3]) | other results |
| --- | --- | --- | --- | --- |
| Br.CC1C2Cc3ccc(O)cc3C1(C)CCN2CCc1ccccc1 (centres undefined) [PHENAZOCINE HYDROBROMIDE] | 0.53 mg/kg | 30 min | – | – |
| O=C(CBr)Nc1ccc(CCCN2CC[C@]34CCCC[C@H]3[C@H]2Cc2ccc(O)cc24)cc1 | > 100 mg/kg | – | 1 h | inhibition (Mus musculus [4]): Active |
| CCOC(=O)/C=C\C(=O)Nc1cccc(CCCN2CC[C@]34CCCC[C@H]3[C@H]2Cc2ccc(O)cc24)c1 | > 100 mg/kg | – | – | Time (Mus musculus [5]): 2 h; inhibition (Mus musculus [6]): Active |
| O=C(CBr)Nc1ccccc1CCCN1CC[C@]23CCCC[C@H]2[C@H]1Cc1ccc(O)cc13 | > 100 mg/kg | – | 1 h | inhibition (Mus musculus [4]): Active |
| CCOC(=O)CCC(=O)Nc1cccc(CCCN2CC[C@]34CCCC[C@H]3[C@H]2Cc2ccc(O)cc24)c1 | 77.9 mg/kg | 30 min | 1 h | inhibition (Mus musculus [4]): Active |
| O=C1C=CC(=O)N1c1cccc(CCCN2CC[C@]34CCCC[C@H]3[C@H]2Cc2ccc(O)cc24)c1 | > 50 mg/kg | – | – | Time (Mus musculus [5]): 2 h; inhibition (Mus musculus [6]): Active |
| CCOC(=O)/C=C/C(=O)Nc1ccc(CCCN2CC[C@]34CCCC[C@H]3[C@H]2Cc2ccc(O)cc24)cc1 | 28.4 mg/kg | 30 min | 2 h | inhibition (Mus musculus [7]): Active |
| CCOC(=O)CCC(=O)Nc1cccc(CCN2CC[C@]34CCCC[C@H]3[C@H]2Cc2ccc(O)cc24)c1 | 6 mg/kg | 60 min | – | Time (Mus musculus [8]): 3 h; inhibition (Mus musculus [9]): Active |
| CCOC(=O)/C=C/C(=O)Nc1ccccc1CCCN1CC[C@]23CCCC[C@H]2[C@H]1Cc1ccc(O)cc13 | 84 mg/kg | 15 min | – | Time (Mus musculus [10]): 2 h; inhibition (Mus musculus [11]): Active |
| CCOC(=O)CCC(=O)Nc1ccccc1CCN1CC[C@]23CCCC[C@H]2[C@H]1Cc1ccc(O)cc13 | > 100 mg/kg | – | 1 h | inhibition (Mus musculus [4]): Active |
| CCOC(=O)/C=C\C(=O)Nc1cccc(CCN2CC[C@]34CCCC[C@H]3[C@H]2Cc2ccc(O)cc24)c1 | 2.3 mg/kg | 60 min | – | inhibition (Mus musculus [12]): Active; Time (Mus musculus [13]): 3 h |
| CCOC(=O)CCC(=O)Nc1ccccc1CCCN1CC[C@]23CCCC[C@H]2[C@H]1Cc1ccc(O)cc13 | > 100 mg/kg | – | 2 h | inhibition (Mus musculus [7]): Active |
| CN1CC[C@]23c4c5ccc(O)c4O[C@H]2[C@@H](O)C=C[C@H]3[C@H]1C5.CN1CC[C@]23c4c5ccc(O)c4O[C@H]2[C@@H](O)C=C[C@H]3[C@H]1C5.O=S(=O)(O)O | 4.9 mg/kg | 30 min | – | – |
| CC(=O)Oc1ccc2c(c1)[C@@]13CCCC[C@H]1[C@@H](C2)N(CCCc1ccc(N2C(=O)C=CC2=O)cc1)CC3 | > 50 mg/kg | – | – | Time (Mus musculus [5]): 2 h; inhibition (Mus musculus [6]): Active |
| CC(=O)Oc1ccc2c(c1)[C@@]13CCCC[C@H]1[C@@H](C2)N(CCc1ccc(N2C(=O)C=CC2=O)cc1)CC3 | 0.59 mg/kg | 30 min | – | inhibition (Mus musculus [12]): Active; Time (Mus musculus [14]): 4 h |
| CC(=O)Oc1ccc2c(c1)[C@@]13CCCC[C@H]1[C@@H](C2)N(CCCc1cccc(N2C(=O)C=CC2=O)c1)CC3 | > 100 mg/kg | – | 2 h | inhibition (Mus musculus [7]): Active |
| CCOC(=O)/C=C/C(=O)Nc1ccc(CCN2CC[C@]34CCCC[C@H]3[C@H]2Cc2ccc(O)cc24)cc1 | 1.2 mg/kg | 60 min | – | Ratio ED50 (Mus musculus [15]): 4; Time (Mus musculus [16]): 2.5 h; inhibition (Mus musculus [17]): Active |
| CCOC(=O)CCC(=O)Nc1ccc(CCN2CC[C@]34CCCC[C@H]3[C@H]2Cc2ccc(O)cc24)cc1 | 0.71 mg/kg | 60 min | – | inhibition (Mus musculus [12]): Active; Ratio ED50 (Mus musculus [15]): 4; Time (Mus musculus [18]): 4 h |
| O=C(CBr)Nc1cccc(CCCN2CC[C@]34CCCC[C@H]3[C@H]2Cc2ccc(O)cc24)c1 | > 100 mg/kg | – | 1 h | inhibition (Mus musculus [4]): Active |
| O=C1C=CC(=O)N1c1ccccc1CCN1CC[C@]23CCCC[C@H]2[C@H]1Cc1ccc(O)cc13 | > 100 mg/kg | – | – | Time (Mus musculus [19]): 1 h; inhibition (Mus musculus [20]): Active |
| CCOC(=O)/C=C/C(=O)Nc1cccc(CCN2CC[C@]34CCCC[C@H]3[C@H]2Cc2ccc(O)cc24)c1 | 5.6 mg/kg | 60 min | – | inhibition (Mus musculus [12]): Active; Time (Mus musculus [21]): 3 h |
| CC(=O)Oc1ccc2c(c1)[C@@]13CCCC[C@H]1[C@@H](C2)N(CCc1ccccc1N1C(=O)C=CC1=O)CC3 | 11.7 mg/kg | 30 min | – | Time (Mus musculus [21]): 2 h |
| CCOC(=O)/C=C/C(=O)Nc1cccc(CCCN2CC[C@]34CCCC[C@H]3[C@H]2Cc2ccc(O)cc24)c1 | 76.5 mg/kg | 30 min | – | Time (Mus musculus [22]): 5.5 h; inhibition (Mus musculus [23]): Active |
| CCOC(=O)CCC(=O)Nc1ccc(CCCN2CC[C@]34CCCC[C@H]3[C@H]2Cc2ccc(O)cc24)cc1 | 78.2 mg/kg | 30 min | 2 h | inhibition (Mus musculus [7]): Active |
| O=C1C=CC(=O)N1c1cccc(CCN2CC[C@]34CCCC[C@H]3[C@H]2Cc2ccc(O)cc24)c1 | 11.4 mg/kg | 30 min | – | inhibition (Mus musculus [12]): Active; Time (Mus musculus [21]): 2 h |
| O=C(CBr)Nc1ccc(CCN2CC[C@]34CCCC[C@H]3[C@H]2Cc2ccc(O)cc24)cc1 | 0.13 mg/kg | 30 min | – | Ratio ED50 (Mus musculus [15]): 4; Time (Mus musculus [24]): 2.5 h; inhibition (Mus musculus [25]): Active |
| CCOC(=O)/C=C/C(=O)Nc1ccccc1CCN1CC[C@]23CCCC[C@H]2[C@H]1Cc1ccc(O)cc13 | > 150 mg/kg | – | – | – |
| O=C(CBr)Nc1cccc(CCN2CC[C@]34CCCC[C@H]3[C@H]2Cc2ccc(O)cc24)c1 | 0.58 mg/kg | 30 min | – | inhibition (Mus musculus [26]): Active; Time (Mus musculus [27]): 3 h |
| CCOC(=O)/C=C\C(=O)Nc1ccccc1CCCN1CC[C@]23CCCC[C@H]2[C@H]1Cc1ccc(O)cc13 | > 100 mg/kg | – | 2 h | inhibition (Mus musculus [7]): Active |
| CC(=O)Oc1ccc2c(c1)[C@@]13CCCC[C@H]1[C@@H](C2)N(CCCc1ccccc1N1C(=O)C=CC1=O)CC3 | 48.4 mg/kg | 30 min | 3 h | inhibition (Mus musculus [28]): Active |
